Entries after “also recorded” stand apart in the source; their conditions may differ. Read-outs that look alike come from different tables or passages of the source.

Consider four molecules from publication PMC3996760 (Brain research, 2014).

Data set [1] can be described thus: Quantification in rat plasma and brain tissue. The data set is classed as in vivo, Wistar rats. The settings on record: for brain estimated free concentration: total × free fraction.
The subject of data set [2] is male Wistar rats. The data set is described as follows: Rotarod test. In kind it is in vivo. The settings on record: for RR time on rotarod: max 120 s, mean ± SEM.
Data set [3] deals with male Wistar rats. The data set is described as follows: Elevated plus maze test. In kind it is in vivo. To be noted: for EPM % time on open arms / EPM number of closed arm entries: mean ± SEM. The method, boiled down:
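Maze 50 cm high, closed arms lit at 10 lux red. Rat placed centrally facing an enclosed arm and video-tracked for 5 min. Arm entry scored at 80% body crossing. One-way ANOVA; ANCOVA for % open-arm time with closed-arm entries as covariate; n=7.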

The subject of data set [4] is male Wistar rats. Kind of data set: Open field test. The settings on record: for OF total distance: 15 min; for OF total distance / OF % time in central zone: mean ± SEM; for OF % time in central zone: first 5 min. In kind it is in vivo.
Data set [5] has as its target α1β3γ2 GABAA receptors (Rattus norvegicus, UniProt P18508+P62813). The data set is classed as cell-based. To be noted: for in vitro efficacy: GABA EC3.
In data set [6] the test system is male Wistar rats. Kind of data set: Spontaneous locomotor activity test. To be noted: for SLA total distance: 30 min recording, mean ± SEM. In kind it is in vivo.
In data set [7] the test system is male Wistar rats. The data set is described as follows: Morris water maze test. In kind it is in vivo. The settings on record: acquisition, mean ± SEM. The essentials: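 Pool 200 cm diameter, 23 °C water, platform submerged 2 cm. Four trials per block, max 120 s each, 60 s intertrial interval, pseudorandom starts. Escape latency video-tracked and averaged per rat per day; n=7.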

Data set [8] has as its system male Wistar rats. Kind of data set: Peripheral nerve injury model. The data set is classed as in vivo.
The subject of data set [9] is male Wistar rats. The data set is described as follows: Grip strength test. The data set is classed as in vivo. To be noted: for GS grip strength: mean ± SEM. The essentials:
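At 20 min post-dose, rats gripped a trapezoid wire grid on a grip-strength meter with their front paws and were lifted by the tail with increasing firmness until release. n=8 per group; one-way ANOVA.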

For data set [10] the following is noted: ref Munro et al., 2008, cited from earlier work.

Sequence of α1β3γ2 GABAA receptors (P62813 28-455): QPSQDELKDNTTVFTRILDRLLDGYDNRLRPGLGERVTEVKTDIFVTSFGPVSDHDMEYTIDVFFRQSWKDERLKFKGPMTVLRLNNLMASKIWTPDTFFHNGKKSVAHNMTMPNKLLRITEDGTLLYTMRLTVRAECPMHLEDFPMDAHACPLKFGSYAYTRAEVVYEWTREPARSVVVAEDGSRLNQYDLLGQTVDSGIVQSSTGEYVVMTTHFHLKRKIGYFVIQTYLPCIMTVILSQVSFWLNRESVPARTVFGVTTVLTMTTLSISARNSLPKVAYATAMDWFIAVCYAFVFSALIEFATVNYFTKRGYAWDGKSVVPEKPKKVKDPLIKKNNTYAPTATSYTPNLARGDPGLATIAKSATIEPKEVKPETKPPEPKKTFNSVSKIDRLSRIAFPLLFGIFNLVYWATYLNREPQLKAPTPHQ
Sequence of α1β3γ2 GABAA receptors (P18508 39-466): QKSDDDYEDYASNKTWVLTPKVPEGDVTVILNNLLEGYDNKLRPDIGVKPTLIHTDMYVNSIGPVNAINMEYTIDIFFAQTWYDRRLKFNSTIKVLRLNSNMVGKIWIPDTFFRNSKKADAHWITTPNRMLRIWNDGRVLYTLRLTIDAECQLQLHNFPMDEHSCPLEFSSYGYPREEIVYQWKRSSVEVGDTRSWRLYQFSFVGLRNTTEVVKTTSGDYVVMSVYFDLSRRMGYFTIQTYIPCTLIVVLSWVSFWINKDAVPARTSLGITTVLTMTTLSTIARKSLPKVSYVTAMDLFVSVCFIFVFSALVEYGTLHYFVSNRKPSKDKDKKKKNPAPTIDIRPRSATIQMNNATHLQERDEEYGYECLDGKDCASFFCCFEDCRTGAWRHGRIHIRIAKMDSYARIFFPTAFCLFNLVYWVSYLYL
Sequence of α1β3γ2 GABAA receptors (P63079 26-473 partner): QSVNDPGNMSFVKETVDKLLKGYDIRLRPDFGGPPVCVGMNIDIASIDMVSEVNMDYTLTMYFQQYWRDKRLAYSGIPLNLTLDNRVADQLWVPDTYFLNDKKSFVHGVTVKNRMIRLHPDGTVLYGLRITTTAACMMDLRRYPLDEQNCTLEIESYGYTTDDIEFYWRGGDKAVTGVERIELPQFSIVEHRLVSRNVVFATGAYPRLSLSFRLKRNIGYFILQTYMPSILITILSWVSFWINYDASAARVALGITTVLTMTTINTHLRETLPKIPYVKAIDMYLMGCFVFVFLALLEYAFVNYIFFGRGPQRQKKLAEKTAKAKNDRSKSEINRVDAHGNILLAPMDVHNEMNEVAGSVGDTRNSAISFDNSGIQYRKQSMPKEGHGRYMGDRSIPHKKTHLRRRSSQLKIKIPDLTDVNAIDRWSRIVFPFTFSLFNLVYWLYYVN

In the case of `C[C@@H]1N=C(c2ccccc2F)c2cc(Br)ccc2NC1=O` [SH-I-048A, (S)-7-bromo-5-(2-fluorophenyl)-3-methyl-1Hbenzo[e][1,4]diazepin-2(3H)-one], in data set [1] (0.5 mg/kg i.p., 20 min), the brain total concentration stood at 231.12 ± 52.27 nmol/kg and the “brain estimated free concentration” value is reported as 3.26 nmol/kg. Further, in data set [1] (2 mg/kg i.p., 20 min), the brain total concentration came out at 750.59 ± 307.14 nmol/kg and the “brain estimated free concentration” value was 10.60 nmol/kg. Besides, in data set [1] (2 mg/kg i.p., 60 min), the brain total concentration came out at 739.37 ± 182.94 nmol/kg and the “brain estimated free concentration” value is listed as 10.45 nmol/kg. For the same molecule, in data set [1] (10 mg/kg i.p., 20 min), the brain total concentration was found to be 2096.33 ± 858.32 nmol/kg and the “brain estimated free concentration” value is reported as 29.62 nmol/kg. Further, in data set [1] (10 mg/kg i.p., 60 min), the brain total concentration was 1035.23 ± 421.19 nmol/kg and the “brain estimated free concentration” value was 14.63 nmol/kg. In addition, the “RR time on rotarod” value in data set [2] (10 mg/kg i.p.) is reported as 0.25 ± 0.16 s. Moreover, in data set [3] (10 mg/kg i.p.), the “EPM % time on open arms” value worked out at 67.43 ± 12.34 % and the “EPM number of closed arm entries” value came out at 4.00 ± 1.23. Besides, in data set [3] (0.5 and 2 mg/kg, data not shown), the “influence on EPM parameters, preliminary study” value is recorded as “devoid of any influences”. Also, in data set [3] (2, 5 and 10 mg/kg, one-way ANOVA p=0.072), the “effect of treatment on number of closed arm entries” value is reported as “no significant effect”. Further, the “effect of treatment on percentage of time spent on open arms” value in data set [3] (2, 5 and 10 mg/kg, one-way ANOVA p=0.095) is listed as “not significant”. Besides, in data set [4] (10 mg/kg i.p.), the OF total distance came out at 15.39 ± 5.35 m and the “OF % time in central zone” value was found to be 30.01 ± 15.49%. Also, the “effect on total distance traveled in open field vs solvent” value in [4] (10 mg/kg only, Dunnett p<0.001) is recorded as “significantly decreased”. Also, the “effect on percent of time spent in the central zone” value in [4] (0.2, 0.5, 2 and 10 mg/kg, p=0.669) is given as “not significantly affected”. In data set [5] (concentration 1 nM), the in vitro efficacy was found to be 124%. The in vitro efficacy in data set [5] (concentration 10 nM) is listed as 256%. Besides, the “approximated potentiation at estimated in vivo free brain concentration” value in data set [5] (free concentration 3.26 nM (0.5 mg/kg i.p., 20 min), linear interpolation) is 157%. This molecule came in with an SLA total distance in data set [6] (10 mg/kg i.p.) of 6.42 ± 2.26 m. The “influence on total distance traveled during 30 min” value in data set [6] (2, 5 and 10 mg/kg, one-way ANOVA p=0.061) is reported as “did not reach statistical significance”. In addition, the “distance traveled in second 5-min bin (5–10 min) vs solvent” value in data set [6] (5 and 10 mg/kg, p=0.017 and p=0.008) is on record as “traveled shorter distances than the solvent-treated animals”. In data set [7] (10 mg/kg i.p. daily), the “MWM latency Day 1” value is reported as 102.11 ± 9.11 s, the “MWM latency Day 2” value is 88.52 ± 9.40 s, the “MWM latency Day 3” value is listed as 62.98 ± 14.13 s and the “MWM latency Day 4” value is given as 53.39 ± 14.74 s. The “MWM latency Day 5” value in [7] (10 mg/kg i.p. daily) amounted to 42.65 ± 13.99 s. Also, the “effect of Treatment on paw withdrawal threshold 48 h after surgery” value in data set [8] (10 mg/kg, one to three doses, p=0.157) is on record as “no significant effect”. Further, in [8] (three doses of 10 mg/kg (0, 12, 23 h), p=0.015), the “paw withdrawal threshold 24 h after injury vs solvent” value is recorded as “significantly higher paw withdrawal threshold; also recorded: reversed mechanical hyperalgesia”. The GS grip strength in [9] (10 mg/kg i.p.) was 2588.83 ± 169.52 g/kg. In addition, the “effect on grip strength vs solvent” value in data set [9] (2, 5 and 10 mg/kg, p=0.002, p<0.001, p=0.002) is “significant muscle relaxation”.
For `CN1C(=O)CN=C(c2ccccc2)c2cc(Cl)ccc21` [diazepam, reference compound], the “RR time on rotarod” value in [2] (2 mg/kg i.p.) is 41.70 ± 9.79 s. Moreover, the “effect on hind paw hypersensitivity” value in data set [10] (highest dose tested (10 mg/kg)) is on record as “able to attenuate hind paw hypersensitivity”. In [3] (2 mg/kg i.p.), the “EPM % time on open arms” value turned out to be 76.67 ± 6.67 % and the “EPM number of closed arm entries” value is reported as 4.09 ± 0.77. For the same molecule, in data set [4] (2 mg/kg i.p.), the OF total distance was 24.50 ± 5.34 m and the “OF % time in central zone” value was 3.09 ± 1.15%. This molecule also came in with an SLA total distance in data set [6] (2 mg/kg i.p.) of 7.17 ± 1.13 m. Moreover, in [7] (2 mg/kg i.p. daily), the “MWM latency Day 1” value came to 103.45 ± 10.64 s, the “MWM latency Day 2” value amounted to 92.82 ± 6.40 s, the “MWM latency Day 3” value stood at 77.83 ± 15.52 s and the “MWM latency Day 4” value is given as 59.02 ± 9.78 s. Further, the “MWM latency Day 5” value in data set [7] (2 mg/kg i.p. daily) was determined as 56.40 ± 10.20 s. Besides, the GS grip strength in data set [9] (2 mg/kg i.p.) is on record as 1722.50 ± 197.65 g/kg.
On to `Cc1ccc(-c2nc3ccc(C)cn3c2CC(=O)N(C)C)cc1` [zolpidem], for which the “activity in chronic constriction injury model” value in data set [10] is “completely inactive”.
In the case of `CC(C)(C)OC(=O)c1cc2c(cn1)[nH]c1ccccc12` [β-CCt, t-butyl-β-carboline-3-carboxylate], the “effect of adding β-CCt on latency to fall from the revolving rod” value in data set [2] (β-CCt 30 mg/kg added to 10 and 25 mg/kg SH-I-048A, 0.5, 1 and 1.5 h) was “increased latency to fall”.
